Data set [1] is described as follows: Anti convulsant activity administered intra peritoneally to mouse for toxicity at 4 hr with dose of 100 mg/kg; 1/4= No of animals exhibiting toxicity /No of animals tested. The following applies: in vivo, ip. The data set is classed as organism-based. On the set-up: dose 100 mg/kg.
Data set [2] can be described thus: Anti convulsant activity administered intra peritoneally to mouse for toxicity at 4 hr with dose of 300 mg/kg; 0/2= No of animals exhibiting toxicity /No of animals tested. It is filed as organism-based. On the set-up: dose 300 mg/kg. To be noted: in vivo, ip.
Data set [3] is described as follows: Anticonvulsant activity after oral administration of 100 mg/kg dose after 30 min in rats; ++ means 50% of the animals protected. To be noted: rat, in vivo, 0.5 h. The data set is classed as organism-based. On the set-up: dose 100 mg/kg, route oral. Summed up: (§1)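 Oral dosing of rats at a single dose, compound dissolved or suspended in 0.5% methylcellulose. Protection in the MES or scMet test checked 15 min, 30 min, 1 h, 2 h and 4 h after dosing. Scored as 25/50/75/100% of animals protected (+ to ++++), – for none.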

A short description of data set [4]: Toxicity after oral administration of 100 mg/kg dose in rats; + means 25% of the animals exhibit toxicity. The following applies: rat, in vivo. It is filed as organism-based. On the set-up: dose 100 mg/kg, route oral. In short, it runs like this:
(§2)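 Rats dosed orally with compound dissolved or suspended in 0.5% methylcellulose (0.04 mL per 10 g body weight). Anticonvulsant protection (MES or scMet) and toxicity scored at 15 min, 30 min, 1 h, 2 h and 4 h after dosing. Graded in steps of 25% of animals protected or showing toxicity.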

A short description of data set [5]: Anti convulsant activity administered intra peritoneally to mouse for toxicity at 4 hr with dose of 30 mg/kg; 0/2= No of animals exhibiting toxicity /No of animals tested. The data set is classed as organism-based. On the set-up: dose 30 mg/kg. The following applies: in vivo, ip.
Data set [6] is described as follows: Anti convulsant activity administered intra peritoneally to mouse for toxicity at 0.5 hr with dose of 30 mg/kg; 0/4= No of animals exhibiting toxicity /No of animals tested. To be noted: in vivo, ip. It is filed as organism-based. On the set-up: dose 30 mg/kg.
Data set [7] is described as follows: Anti convulsant activity administered intra peritoneally to mouse for toxicity at 0.5 hr with dose of 100 mg/kg; 7/8= No of animals exhibiting toxicity /No of animals tested. On the set-up: dose 100 mg/kg. The data set is classed as organism-based. To be noted: in vivo, ip.
Data set [8] can be described thus: Anti convulsant activity administered intra peritoneally to mouse for toxicity at 0.5 hr with dose of 300 mg/kg; 4/4= No of animals exhibiting toxicity /No of animals tested. The following applies: in vivo, ip. It is filed as organism-based. On the set-up: dose 300 mg/kg.
The test system of data set [9] is Mus musculus. In words: Anti convulsant activity administered intra peritoneally to mouse at maximal electroshock test at 4 hr after the drug administered with dose of 30 mg/kg; 0/1= No of animals protected /No of animals tested. It is filed as functional. Background: The maximal electroshock test induces tonic seizures with an electrical stimulus.
Data set [10] has as its system Mus musculus. In words: Anti convulsant activity administered intra peritoneally to mouse at maximal electroshock test at 4 hr after the drug administered with dose of 100 mg/kg; 0/3= No of animals protected /No of animals tested. It is filed as functional.
Data set [11] relates to Mus musculus. In words: Anti convulsant activity administered intra peritoneally to mouse at maximal electroshock test at 4 hr after the drug administered with dose of 300 mg/kg; 0/1= No of animals protected /No of animals tested. It is filed as functional.
Data set [12] relates to Mus musculus. In words: Anti convulsant activity administered intra peritoneally to mouse at maximal electroshock test at 0.5 h after the drug administered with dose of 30 mg/kg; 0/1= No of animals protected /No of animals tested. The data set is classed as functional.
Data set [13] has as its system Mus musculus. Description: Anti convulsant activity administered intra peritoneally to mouse for subcutaneous metrazol test at 4 hr after the drug administered with dose of 30 mg/kg; 0/1= No of animals protected /No of animals tested. The following applies: route intraperitoneal. It is filed as functional.
Data set [14] has as its system Mus musculus. In words: Anti convulsant activity administered intra peritoneally to mouse at maximal electroshock test at 0.5 hr after the drug administered with dose of 100 mg/kg; 0/3= No of animals protected /No of animals tested. It is filed as functional.
The test system of data set [15] is Mus musculus. In words: Anti convulsant activity administered intra peritoneally to mouse at maximal electroshock test at 0.5 h after the drug administered with dose of 300 mg/kg; 0/1= No of animals protected /No of animals tested. It is filed as functional.
Data set [16] concerns Mus musculus. Description: Anti convulsant activity administered intra peritoneally to mouse for subcutaneous metrazol test at 4 hr after the drug administered with dose of 100 mg/kg; 0/1= No of animals protected /No of animals tested. The data set is classed as functional.
For data set [17], the system named is Rattus norvegicus. Description: Anticonvulsant activity after oral administration of 100 mg/kg dose after 1 hr in rats; + means 25% of the animals protected. The data set is classed as functional, organism-based. On the set-up: dose 100 mg/kg. Summed up:
as §1

In data set [18] the test system is Rattus norvegicus. In words: Anticonvulsant activity after oral administration of 100 mg/kg dose after 4 hr in rats; +means 25% of the animals protected. The data set is classed as functional, organism-based. On the set-up: dose 100 mg/kg. Summed up: as §1
The test system of data set [19] is Mus musculus. Description: Anti convulsant activity administered intra peritoneally to mouse for subcutaneous metrazol test at 4 hr with dose of 300 mg/kg; 0/1= No of animals protected /No of animals tested. It is filed as functional.
Data set [20] deals with Mus musculus. Description: Anti convulsant activity administered intra peritoneally to mouse for subcutaneous metrazol test at 0.5 hr with dose of 30 mg/kg; 0/1= No of animals protected /No of animals tested. It is filed as functional.
Data set [21] has as its system Mus musculus. In words: Anti convulsant activity administered intra peritoneally to mouse for subcutaneous metrazol test at 0.5 hr with dose of 100 mg/kg; 0/1= No of animals protected /No of animals tested. It is filed as functional.
The test system of data set [22] is Mus musculus. In words: Anti convulsant activity administered intra peritoneally to mouse for subcutaneous metrazol test at 0.5 h with dose of 300 mg/kg; 0/1= No of animals protected /No of animals tested. The data set is classed as functional.
The subject of data set [23] is Rattus norvegicus. Description: Toxicity after oral administration of 100 mg/kg dose in rats; + means 25% of the […]. The data set is classed as functional, organism-based. On the set-up: dose 100 mg/kg. Summed up:
as §2

The values that follow come from ChEMBL document CHEMBL1138683 (J Med Chem, 2004).

Each structure is given as a SMILES string.

In the case of `CCN(CCO)C(=O)C1C(C)(C)C1(C)C`, the Toxicity in [1] was 1; in data set [2], 0; in data set [4], 25% of the animals exhibit toxicity; in [5], 0; in data set [6] it was 0; in [7], 7. For the same compound, the Toxicity was 4 in [8] and 25% of the animals exhibit toxicity in data set [23]. Further, the Activity in data set [3] was 25% of the animals protected; in data set [9] it was 0; in data set [10], 0; in data set [11], 0; in data set [12], 0; in data set [13] it was 0. Further, the Activity is given as 0 in data set [14]; 0 in [15]; 0 in [16]; 25% of the animals protected in [17]; 25% of the animals protected in data set [18]; 0 in [19]. Moreover, the Activity in data set [20], in [21] and in data set [22] was 0 throughout.
